A word on the MIC: it is the least concentration at which growth counts as inhibited. By half-life is commonly meant the time needed for the level to fall by half in the phase considered. What is called IC50 is the point on the concentration scale where inhibition reaches its midpoint.

Series [1] deals with Cell membrane. Nature of the series: Induction of membrane depolarization in Escherichia coli at 0.4 uM incubated 20 to 30 mins under dark by Eclipse fluorescence spectrometry. The class given is subcellular. The conditions noted are these: time 20-30 min. An outline of the steps:
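Exponential-phase E. coli (OD 0.2–0.4) was washed in 5 mM HEPES, 20 mM glucose, 100 mM KCl, pH 7.2, and resuspended to OD 0.05. DiSC3(5) was added at 0.4 μM final and equilibrated in the dark for 20–30 min to a stable baseline. Peptide was then added and dye release was followed by fluorescence at ex 625 nm / em 666 nm.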

The subject of series [2] is Cell membrane. Briefly: Induction of membrane damage in Escherichia coli assessed as loss of membrane integrity by measuring blebs at 10 uM incubated for 2 hrs by Electron scanning microscopy. The class given is subcellular. An outline of the steps: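 E. coli was grown in LB at 37 °C to OD600 0.4 and exposed to 10 μM peptide for 2 h at room temperature. Cells were collected on 0.1 μm filters, fixed in 2.5% glutaraldehyde in cacodylate buffer pH 7.4 and post-fixed in 1% OsO4. Samples were dehydrated in ethanol, coated with gold–palladium and imaged at 15 kV.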

Series [3] is described as follows: Hemolytic activity in horse RBC assessed as hemolysis at 250 uM relative to control. It counts as ADME, tissue-based, Equus caballus. The conditions noted are these: erythrocyte. An outline of the steps:
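Horse erythrocytes were diluted 10-fold in PBS and washed by three spins at 800g. They were incubated with peptides for 4 h at 37 °C, and supernatant absorbance was read at 540 nm. Percent hemolysis is relative to total lysis with 1% Triton X-100. Values are the mean of three independent studies.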

In a further series the test system is Salmonella enterica. Nature of the series: Antimicrobial activity against Salmonella enterica assessed as bacterial growth inhibition incubated in presence of serum for 24 hrs. It counts as functional. An outline of the steps: (§1)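 Broth microdilution in polypropylene plates in Mueller-Hinton medium, inoculum 5 × 10^5 CFU/mL, 37 °C for 24 h. […] MIC is the lowest peptide concentration with no growth. Values are the mean of three independent studies.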

Series [4] is described as follows: Retention time of the compound by HPLC analysis. The class given is physicochemical. Summed up: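 Analytical RP-HPLC on a C18 column (4.6 × 50 mm, 3 μm) with a linear gradient of 0–60% acetonitrile (0.036% TFA) into water (0.045% TFA) over 15 min. Flow was 1 mL/min with UV detection at 220 nm.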
A further series deals with Pseudomonas sp. Briefly: Antimicrobial activity against Pseudomonas sp assessed as bacterial growth inhibition incubated in presence of serum for 24 hrs. It counts as functional. Summed up: as §1
A further series relates to Shigella flexneri. Nature of the series: Antimicrobial activity against Shigella flexneri assessed as bacterial growth inhibition incubated in presence of serum for 24 hrs. It counts as functional. An outline of the steps: as §1
The subject of series [5] is Acinetobacter baumannii. Nature of the series: Antimicrobial activity against Acinetobacter baumannii assessed as bacterial growth inhibition incubated for 24 hrs.
A short description of series [6]: Stability in human serum assessed as half life by LC-MS analysis. It counts as ADME, cell-free. Summed up:
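1 mM peptide stocks in water were mixed 1:1 (v/v) with human serum. Aliquots were taken at set times and digestion was stopped by acetonitrile precipitation. Serum proteins were removed by centrifugation, and intact peptide and fragments in the supernatant were analysed by LC–MS. Half-life values are the mean of three independent studies.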

Series [7] concerns Escherichia coli. Briefly: Antimicrobial activity against Escherichia coli assessed as bacterial growth inhibition incubated for 24 hrs.
The subject of a further series is MRC5. Nature of the series: Cytotoxicity against human MRC5 cells assessed as cell growth inhibition measured after 4 hrs by MTT assay. The conditions noted are these: MRC5, 4 h. It counts as cell-based. Summed up:
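MRC-5 fibroblasts were grown in MEMα with 10% FBS, seeded at 3 × 10^4 cells/well and left overnight to adhere. Cells were exposed to two-fold peptide serial dilutions for 4 h, then given medium with MTT at 0.4 mg/mL for 150 min. Formazan was dissolved in DMSO and read at 600 nm. Values are the mean of three independent studies.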

The test system of series [8] is Escherichia coli. Briefly: Antimicrobial activity against clinical isolate Escherichia coli 116878 assessed as bacterial growth inhibition incubated in presence of serum for 24 hrs. The class given is functional. An outline of the steps: as §1
In series [9] the test system is Pseudomonas aeruginosa. Briefly: Antimicrobial activity against clinical isolate Pseudomonas aeruginosa 827632 assessed as bacterial growth inhibition incubated in presence of serum for 24 hrs. It counts as functional. An outline of the steps: as §1
In series [10] the test system is Salmonella typhimurium. Briefly: Antimicrobial activity against clinical isolate Salmonella typhimurium 365 assessed as bacterial growth inhibition incubated in presence of serum for 24 hrs. It counts as functional, Salmonella enterica subsp. enterica serovar Typhimurium. The settings on record: Salmonella enterica. Summed up: as §1
Series [11] deals with Escherichia coli. Nature of the series: Antimicrobial activity against clinical isolate Escherichia coli cf073 assessed as bacterial growth inhibition incubated in presence of serum for 24 hrs. It counts as functional. An outline of the steps:
as §1

For series [12], the system named is Acinetobacter baumannii. Briefly: Antimicrobial activity against clinical isolate Acinetobacter baumannii 3880 assessed as bacterial growth inhibition incubated in presence of serum for 24 hrs. The class given is functional. Summed up: as §1
Series [13] concerns Acinetobacter baumannii. Nature of the series: Antimicrobial activity against clinical isolate Acinetobacter baumannii 3879 assessed as bacterial growth inhibition incubated in presence of serum for 24 hrs. The class given is functional. Summed up:
as §1

Series [14] concerns Salmonella typhimurium. Nature of the series: Antimicrobial activity against clinical isolate Salmonella typhimurium 324 assessed as bacterial growth inhibition incubated in presence of serum for 24 hrs. The class given is functional, Salmonella enterica subsp. enterica serovar Typhimurium. The settings on record: Salmonella enterica. Summed up: as §1
Series [15] concerns Acinetobacter baumannii. Briefly: Antimicrobial activity against clinical isolate Acinetobacter baumannii 3878 assessed as bacterial growth inhibition incubated in presence of serum for 24 hrs. It counts as functional. Summed up: as §1
Series [16] deals with Pseudomonas aeruginosa. Briefly: Antimicrobial activity against clinical isolate Pseudomonas aeruginosa 827651 assessed as bacterial growth inhibition incubated in presence of serum for 24 hrs. The class given is functional. Summed up: as §1
Series [17] relates to Acinetobacter baumannii. Nature of the series: Antimicrobial activity against clinical isolate Acinetobacter baumannii 3862 assessed as bacterial growth inhibition incubated in presence of serum for 24 hrs. It counts as functional. Summed up: as §1

Converted amounts (≈) assume the structure as drawn. The source made the active and inactive calls. Square brackets hold non-standard residues; d marks the D form. Peptide text beside a SMILES is read from it. Orn = NCCC[C@H](N)C(=O)O

With `CC[C@H](C)[C@H](NC(=O)[C@H](CCCCN)NC(=O)[C@H](CCC(=O)O)NC(=O)[C@H](CCCCN)NC(=O)[C@H](CO)NC(=O)[C@H](CCCCN)NC(=O)[C@H](CCCNC(=N)N)NC(=O)[C@H](Cc1ccccc1)NC(=O)[C@H](Cc1ccccc1)NC(=O)[C@H](CC(=O)O)NC(=O)CNC(=O)[C@H](CC(C)C)NC(=O)[C@@H](N)CC(C)C)C(=O)NCC(=O)N[C@@H](CCCCN)C(=O)N[C@@H](CCC(=O)O)C(=O)N[C@@H](Cc1ccccc1)C(=O)N[C@@H](CCCCN)C(=O)N[C@@H](CCCNC(=N)N)C(=O)N[C@H](C(=O)N[C@H](C(=O)N[C@@H](CCC(N)=O)C(=O)N[C@@H](CCCNC(=N)N)C(=O)N[C@H](C(=O)N[C@@H](CCCCN)C(=O)N[C@@H](CC(=O)O)C(=O)N[C@@H](Cc1ccccc1)C(=O)N[C@@H](CC(C)C)C(=O)N[C@@H](CCCNC(=N)N)C(=O)N[C@@H](CC(N)=O)C(=O)N[C@@H](CC(C)C)C(=O)N[C@H](C(=O)N1CCC[C@H]1C(=O)N[C@@H](CCCNC(=N)N)C(=O)N[C@H](C(=O)N[C@@H](CCC(=O)O)C(=O)N[C@@H](CO)C(=O)O)[C@@H](C)O)C(C)C)[C@@H](C)CC)C(C)C)[C@@H](C)CC`, the outcome in the series on Cell membrane [1] and in the series with Cell membrane [2] was Active.
Take `CC[C@H](C)[C@H](NC(=O)[C@H](C)NC(=O)[C@H](CCCN)NC(=O)[C@H](CCSC)NC(=O)[C@H](C)NC(=O)[C@@H](NC(=O)[C@@H](NC(=O)[C@H](CCCN)NC(=O)[C@@H]1CCCN1C(=O)[C@H](CO)NC(=O)[C@@H](NC(=O)[C@H](Cc1c[nH]cn1)NC(=O)[C@H](CCC(N)=O)NC(=O)[C@@H](NC(=O)[C@H](C)NC(=O)[C@H](Cc1ccccc1)NC(=O)[C@H](Cc1c[nH]c2ccccc12)NC(=O)[C@H](CCC(N)=O)NC(=O)[C@H](C)NC(=O)[C@H](CCCN)NC(=O)[C@@H](NC(=O)[C@H](Cc1ccccc1)NC(=O)[C@@H]1CCCN1C(=O)[C@@H](N)CCCN)[C@@H](C)O)[C@@H](C)CC)[C@@H](C)CC)[C@@H](C)O)[C@@H](C)CC)C(=O)N[C@@H](CC(N)=O)C(=O)N[C@@H](CC(N)=O)C(=O)N[C@@H](Cc1ccc(O)cc1)C(=O)N[C@@H](CCCN)C(=O)N[C@@H](Cc1c[nH]c2ccccc12)C(=O)N[C@@H](CCCN)C(=O)O`: in series [3], the Activity is 10%. The MIC in the series on Salmonella enterica came out at 25 µM; in the series with Pseudomonas sp. it was 6.25 µM; in the series with Shigella flexneri, 12.5 µM; in the series with Acinetobacter baumannii [5], 6.25 µM (≈ 21.9 µg/mL); in the series with Escherichia coli [7], 6.25 µM (≈ 21.9 µg/mL). The compound also registered a Retention_time in [4] of 8.4 min. For the same compound, the outcome in the series with Cell membrane [1] and in the series with Cell membrane [2] was Active. The half-life in series [6] was found to be 29.1 min. In the series with MRC5, the IC50 came out at 113 µM.
For the compound `CC[C@H](C)[C@H](NC(=O)[C@H](C)NC(=O)[C@H](CCCN)NC(=O)[C@H](CCSC)NC(=O)[C@H](C)NC(=O)[C@@H](NC(=O)[C@@H](NC(=O)[C@H](CCCN)NC(=O)[C@@H]1CCCN1C(=O)[C@H](CO)NC(=O)[C@@H](NC(=O)[C@H](Cc1c[nH]cn1)NC(=O)[C@H](CCC(N)=O)NC(=O)[C@@H](NC(=O)[C@H](C)NC(=O)[C@H](Cc1ccccc1)NC(=O)[C@H](Cc1c[nH]c2ccccc12)NC(=O)[C@H](CCC(N)=O)NC(=O)[C@H](C)NC(=O)[C@H](CCCN)NC(=O)[C@@H](NC(=O)[C@H](Cc1ccccc1)NC(=O)[C@H]1CCCN1C(=O)[C@@H](N)CCCN)[C@@H](C)O)[C@@H](C)CC)[C@@H](C)CC)[C@@H](C)O)[C@@H](C)CC)C(=O)N[C@@H](CC(N)=O)C(=O)N[C@@H](CC(N)=O)C(=O)N[C@@H](Cc1ccc(O)cc1)C(=O)N[C@@H](CCCN)C(=O)N[C@@H](Cc1c[nH]c2ccccc12)C(=O)N[C@@H](CCCN)C(=O)O`, in series [3], the Activity was 1.1%. For the same compound, the MIC with Escherichia coli [8] was 25 µM; in the series on Pseudomonas aeruginosa [9] it was over 100 µM; in the series on Salmonella enterica it was 50 µM; in the series with Salmonella typhimurium [10] it was 25 µM; in the series on Escherichia coli [11], 6.25 µM; in the series with Acinetobacter baumannii [12], 12.5 µM. Also, the MIC was 1.56 µM in the series with Pseudomonas sp.; 3.13 µM in the series with Acinetobacter baumannii [13]; 25 µM in the series on Salmonella typhimurium [14]; 0.78 µM in the series on Acinetobacter baumannii [15]; 25 µM with Pseudomonas aeruginosa [16]; 50 µM in the series with Shigella flexneri. The MIC in the series on Acinetobacter baumannii [5] is 12.5 µM (≈ 43.8 µg/mL); in the series with Escherichia coli [7] it was 3.13 µM (≈ 11 µg/mL); in the series with Acinetobacter baumannii [17], 1.56 µM. Further, the Retention_time in series [4] is on record as 10.9 min. Moreover, the outcome in the series on Cell membrane [1] and in the series on Cell membrane [2] was Active. For the same compound, the half-life in series [6] is over 480 min. The 50% inhibitory concentration (IC50) with MRC5 is 230 µM.
Turning to `CC[C@H](C)[C@H](NC(=O)[C@H](C)NC(=O)[C@H](CCCN)NC(=O)[C@H](CCSC)NC(=O)[C@H](C)NC(=O)[C@@H](NC(=O)[C@@H](NC(=O)[C@H](CCCN)NC(=O)[C@@H]1CCCN1C(=O)[C@H](CO)NC(=O)[C@@H](NC(=O)[C@H](Cc1c[nH]cn1)NC(=O)[C@H](CCC(N)=O)NC(=O)[C@@H](NC(=O)[C@H](C)NC(=O)[C@H](Cc1ccccc1)NC(=O)[C@H](Cc1c[nH]c2ccccc12)NC(=O)[C@H](CCC(N)=O)NC(=O)[C@H](C)NC(=O)[C@H](CCCN)NC(=O)[C@@H](NC(=O)[C@@H](N)Cc1ccccc1)[C@@H](C)O)[C@@H](C)CC)[C@@H](C)CC)[C@@H](C)O)[C@@H](C)CC)C(=O)N[C@@H](CC(N)=O)C(=O)N[C@@H](CC(N)=O)C(=O)N[C@@H](Cc1ccc(O)cc1)C(=O)N[C@@H](CCCN)C(=O)N[C@@H](Cc1c[nH]c2ccccc12)C(=O)N[C@@H](CCCN)C(=O)O` (H-FT[Orn]AQWFAIQHISP[Orn]TIAM[Orn]AINNY[Orn]W[Orn]-OH), the Activity in series [3] came to 11%. For the same compound, the minimal inhibitory concentration (MIC) was over 100 µM with Salmonella enterica; 25 µM in the series with Pseudomonas sp.; 50 µM with Shigella flexneri; over 100 µM with Acinetobacter baumannii [5]; 25 µM (≈ 82.4 µg/mL) in the series on Escherichia coli [7]. The same compound had a Retention_time in series [4] of 10.8 min. Also, the half-life in [6] was over 480 min. Besides, the IC50 in the series on MRC5 is over 300 µM.

Values taken from ChEMBL document CHEMBL5030529, “Rationally Modified Antimicrobial Peptides from the N-Terminal Domain of Human RNase 3 Show Exceptional Serum Stability” (J Med Chem, 2021).
